From ChEMBL document CHEMBL3259728, “Design, synthesis and biological evaluation of some novel substituted quinazolines as antitumor agents” (2014)

How the values were obtained:
Assay type in all cases: functional
[1] = Growth inhibition of human Hs578T cells assessed as cell growth at 10^-5 M after 48 hrs by SRB assay; conditions: Hs-578T, read-out: Activity
T47D = experiment: Growth inhibition of human T47D cells at 10 uM after 48 hrs by SRB assay; conditions: read-out: GI
Method in brief: (§1)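 NCI-60 primary one-dose screen run at the US NCI, with human tumour lines from nine cancer types. Compound added once at 10^-5 M, followed by 48 h incubation. End point was sulforhodamine B protein staining read spectrophotometrically. Result given as percent growth of treated cells against untreated controls, reported as % growth inhibition.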

[2] = Growth inhibition of human Hs578T cells at 10 uM after 48 hrs by SRB assay; conditions: Hs-578T, read-out: GI; method in brief: as §1
MCF7 = experiment: Growth inhibition of human MCF7 cells at 10 uM after 48 hrs by SRB assay; conditions: MCF7, 48 h, read-out: GI; method in brief: as §1
[3] = Growth inhibition of human RXF393 cells at 10 uM after 48 hrs by SRB assay; conditions: RXF 393, 48 h, read-out: GI; method in brief: as §1
CAKI-1 = experiment: Growth inhibition of human CAKI-1 cells at 10 uM after 48 hrs by SRB assay; conditions: CAKI-1, 48 h, read-out: GI
Method in brief: (§2)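 NCI primary one-dose screen. A single concentration of 10^-5 M was added to the cell culture, followed by 48 h incubation and an SRB protein-dye endpoint read spectrophotometrically. Results are growth percentage relative to untreated control cells, reported as % growth inhibition.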

ACHN = experiment: Growth inhibition of human ACHN cells at 10 uM after 48 hrs by SRB assay; conditions: read-out: GI; method in brief: as §2
A498 = experiment: Growth inhibition of human A498 cells at 10 uM after 48 hrs by SRB assay; conditions: A498, 48 h, read-out: GI; method in brief: as §2
[4] = Growth inhibition of human OVCAR4 cells at 10 uM after 48 hrs by SRB assay; conditions: OVCAR-4, 48 h, read-out: GI; method in brief: as §1
[5] = Growth inhibition of human UACC257 cells at 10 uM after 48 hrs by SRB assay; conditions: UACC-257, 48 h, read-out: GI; method in brief: as §1
SNB-75 [6] = experiment: Growth inhibition of human SNB75 cells at 10 uM after 48 hrs by SRB assay; conditions: SNB-75, 48 h, read-out: GI; method in brief: as §1
SF-268 = experiment: Growth inhibition of human SF268 cells at 10 uM after 48 hrs by SRB assay; conditions: SF-268, 48 h, read-out: GI; method in brief: as §1
KM12 = experiment: Growth inhibition of human KM12 cells at 10 uM after 48 hrs by SRB assay; conditions: KM12, 48 h, read-out: GI; method in brief: as §1
HT-29 = experiment: Growth inhibition of human HT-29 cells at 10 uM after 48 hrs by SRB assay; conditions: HT-29, 48 h, read-out: GI; method in brief: as §1
SNB-75 [7] = experiment: Growth inhibition of human SNB75 cells assessed as cell growth at 10^-5 M after 48 hrs by SRB assay; conditions: SNB-75, 48 h, read-out: Activity
NCI-H23 [8] = experiment: Growth inhibition of human NCI-H23 cells at 10 uM after 48 hrs by SRB assay; conditions: NCI-H23, 48 h, read-out: GI; method in brief: as §1
A549 = experiment: Growth inhibition of human A549 cells at 10 uM after 48 hrs by SRB assay; conditions: A549, 48 h, read-out: GI; method in brief: as §2
RPMI-8226 = experiment: Growth inhibition of human RPMI8226 cells at 10 uM after 48 hrs by SRB assay; conditions: RPMI-8226, 48 h, read-out: GI; method in brief: as §1
[9] = Growth inhibition of human MOLT4 cells at 10 uM after 48 hrs by SRB assay; conditions: MOLT-4, 48 h, read-out: GI; method in brief: as §1
HL-60(TB) = experiment: Growth inhibition of human HL-60(TB) cells at 10 uM after 48 hrs by SRB assay; conditions: HL-60, 48 h, read-out: GI
Method in brief: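 NCI 60-cell-line primary screen: compound added at single concentration 10^-5 M, cultures incubated 48 h; end point by sulforhodamine B protein staining read spectrophotometrically; result given as growth percentage of treated versus untreated control cells, reported as % growth inhibition.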

NCI-H23 [10] = experiment: Growth inhibition of human NCI-H23 cells assessed as cell growth at 10^-5 M after 48 hrs by SRB assay; conditions: NCI-H23, 48 h, read-out: Activity
786-0 = experiment: Growth inhibition of human 786-0 cells assessed as cell growth at 10^-6 M after 48 hrs by SRB assay; conditions: 786-0, 48 h, read-out: Activity
Method in brief: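 Five-dose NCI panel protocol. Each dose (10^-4 to 10^-8 M, 10-fold steps) was given as 48 h continuous exposure, and protein was measured by SRB staining. Percentage growth at each level is [(Ti−Tz)/(C−Tz)]×100, where Tz is time-zero absorbance and C is untreated control.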

SK-MEL-28 = experiment: Growth inhibition of human SK-MEL-28 cells at 10 uM after 48 hrs by SRB assay; conditions: SK-MEL-28, 48 h, read-out: GI; method in brief: as §1
[11] = Cytotoxicity against human UO31 cells after 48 hrs by SRB assay; conditions: UO-31, 48 h
Method in brief: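 NCI 60-cell-line panel, 48 h continuous exposure to five 10-fold dilutions from 10^-4 to 10^-8 M. SRB protein staining was read spectrophotometrically, with time-zero, untreated-control and treated absorbances. GI50, TGI and LC50 were derived from the percentage-growth formulas. Values outside the tested range are expressed as more or less than the maximum or minimum concentration.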

[12] = Growth inhibition of human NCI-ADR-RES cells assessed as cell growth at 10^-7 M after 48 hrs by SRB assay; conditions: read-out: Activity
[13] = Growth inhibition of human OVCAR8 cells assessed as cell growth at 10^-7 M after 48 hrs by SRB assay; conditions: OVCAR-8, 48 h, read-out: Activity
SW-620 = experiment: Growth inhibition of human SW620 cells assessed as cell growth at 10^-7 M after 48 hrs by SRB assay; conditions: SW-620, 48 h, read-out: Activity
MDA-MB-231 = experiment: Growth inhibition of human MDA-MB-231 cells assessed as cell growth at 10^-4 M after 48 hrs by SRB assay; conditions: MDA-MB-231, 48 h, read-out: Activity

## Cc1ccc(-c2nc3ccc(Cl)cc3c(=O)n2/N=C/c2ccccc2)cc1
[1]
  growth at 10 µM: 3%
T47D
  inhibition of growth at 10 µM: 25%
[2]
  inhibition of growth at 10 µM: 44%
MCF7
  inhibition of growth at 10 µM: 20%
[3]
  inhibition of growth at 10 µM: < 10%
CAKI-1
  inhibition of growth at 10 µM: 40%
ACHN
  inhibition of growth at 10 µM: 74%
A498
  inhibition of growth at 10 µM: 16%
[4]
  inhibition of growth at 10 µM: 86%
[5]
  inhibition of growth at 10 µM: < 10%
SNB-75 [6]
  inhibition of growth at 10 µM: 74%
SF-268
  inhibition of growth at 10 µM: 40%
KM12
  inhibition of growth at 10 µM: 18%
HT-29
  inhibition of growth at 10 µM: 17%
SNB-75 [7]
  growth at 10 µM: 31%
NCI-H23 [8]
  inhibition of growth at 10 µM: 11%
A549
  inhibition of growth at 10 µM: 87%
RPMI-8226
  inhibition of growth at 10 µM: 20%
[9]
  inhibition of growth at 10 µM: 18%
HL-60(TB)
  inhibition of growth at 10 µM: 26%
NCI-H23 [10]
  growth at 10 µM: 65%
786-0
  growth at 1 µM: 90%
SK-MEL-28
  inhibition of growth at 10 µM: < 10%
[11]; read-out: GI50
  GI50: 3.66 µM
[11]; read-out: LC50 (the source's name)
  CC50: > 100 µM
[11]; read-out: TGI
  TGI: > 100 µM
[11]; read-out: pGI50 (converted)
  GI50: 3.63 µM
[11]; read-out: pLC50 (the source's name) (converted)
  CC50: > 100 µM
[11]; read-out: pTGI
  TGI: > 100 µM
[12]
  growth at 0.1 µM: 95%
[13]
  growth at 0.1 µM: 100%
SW-620
  growth at 0.1 µM: 93%
MDA-MB-231
  growth at 100 µM: 16%
